# From ChEMBL document CHEMBL2346583, “Synthesis of new fluorinated, 2-substituted 5-pyrrolidinylsulfonyl isatin derivatives as caspase-3 and caspase-7 inhibitors: nonradioactive counterparts of putative PET-compatible apoptosis imaging agents” (Bioorg Med Chem, 2013)
# Columns and labels:
# Caspase-1 = target: T1, Caspase-1 (Homo sapiens, UniProt P29466); assay: Inhibition of human recombinant caspase 1 assessed as decrease in AMC release using Ac-Tyr-Val-Ala-Asp-AMC as substrate preincubated with enzyme for 10 mins prior to substrate addition measured after 10 mins by fluorescence microplate analysis
# T1 sequence (P29466 whole entry): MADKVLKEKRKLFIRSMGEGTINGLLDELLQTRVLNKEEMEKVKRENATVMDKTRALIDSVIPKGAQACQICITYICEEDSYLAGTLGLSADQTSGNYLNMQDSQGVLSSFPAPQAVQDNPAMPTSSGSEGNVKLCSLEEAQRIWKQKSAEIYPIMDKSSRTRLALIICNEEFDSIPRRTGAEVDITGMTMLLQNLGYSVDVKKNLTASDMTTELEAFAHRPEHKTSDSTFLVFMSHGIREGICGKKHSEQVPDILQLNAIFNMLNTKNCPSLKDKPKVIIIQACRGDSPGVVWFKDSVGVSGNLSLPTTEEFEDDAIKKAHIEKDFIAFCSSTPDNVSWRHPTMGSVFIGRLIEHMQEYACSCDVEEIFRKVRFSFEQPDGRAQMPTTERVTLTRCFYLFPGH
# Outline: (§1)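 Recombinant human caspase at 0.5 units per assay (defined as 500 pmol substrate converted in 60 min), diluted in reaction buffer. Compounds in DMSO, tested at final concentrations from 500 µM down to 5 pM in tenfold steps. Enzyme and compound pre-incubated for 10 min at 37 °C. AMC peptide substrate then added to a final 10 µM and reacted for 10 min. IC50 obtained by nonlinear regression.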
# Caspase-7 = target: T2, Caspase-7 (Homo sapiens, UniProt P55210); assay: Inhibition of human recombinant caspase 7 assessed as decrease in AMC release using Ac-Asp-Glu-Val-Asp-AMC as substrate preincubated with enzyme for 10 mins prior to substrate addition measured after 10 mins by fluorescence microplate analysis; outline: as §1
# T2 sequence (P55210 whole entry): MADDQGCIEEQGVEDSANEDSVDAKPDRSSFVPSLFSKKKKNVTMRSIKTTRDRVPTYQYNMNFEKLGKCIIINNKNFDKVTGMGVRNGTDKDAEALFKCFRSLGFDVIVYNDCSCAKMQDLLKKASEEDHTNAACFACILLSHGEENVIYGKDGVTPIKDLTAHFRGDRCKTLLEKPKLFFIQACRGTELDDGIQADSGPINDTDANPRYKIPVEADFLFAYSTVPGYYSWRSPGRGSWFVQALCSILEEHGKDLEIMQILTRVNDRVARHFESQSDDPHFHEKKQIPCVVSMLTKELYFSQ
# Caspase-3 = target: T3, Caspase-3 (Homo sapiens, UniProt P42574); assay: Inhibition of human recombinant caspase 3 assessed as decrease in AMC release using Ac-Asp-Glu-Val-Asp-AMC as substrate preincubated with enzyme for 10 mins prior to substrate addition measured after 10 mins by fluorescence microplate analysis; outline: as §1
# T3 sequence (P42574 whole entry): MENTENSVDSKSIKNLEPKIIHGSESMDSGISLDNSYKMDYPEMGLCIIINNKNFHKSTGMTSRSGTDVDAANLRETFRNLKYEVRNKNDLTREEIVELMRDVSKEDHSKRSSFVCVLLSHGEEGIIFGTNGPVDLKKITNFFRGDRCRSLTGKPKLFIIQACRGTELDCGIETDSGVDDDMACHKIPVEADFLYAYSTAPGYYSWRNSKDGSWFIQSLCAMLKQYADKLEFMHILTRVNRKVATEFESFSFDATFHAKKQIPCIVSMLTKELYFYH
# Caspase-6 = target: T4, Caspase-6 (Homo sapiens, UniProt P55212); assay: Inhibition of human recombinant caspase 6 assessed as decrease in AMC release using Ac-Val-Glu-Ile-Asp-AMC as substrate preincubated with enzyme for 10 mins prior to substrate addition measured after 10 mins by fluorescence microplate analysis; outline: as §1
# T4 sequence (P55212 whole entry): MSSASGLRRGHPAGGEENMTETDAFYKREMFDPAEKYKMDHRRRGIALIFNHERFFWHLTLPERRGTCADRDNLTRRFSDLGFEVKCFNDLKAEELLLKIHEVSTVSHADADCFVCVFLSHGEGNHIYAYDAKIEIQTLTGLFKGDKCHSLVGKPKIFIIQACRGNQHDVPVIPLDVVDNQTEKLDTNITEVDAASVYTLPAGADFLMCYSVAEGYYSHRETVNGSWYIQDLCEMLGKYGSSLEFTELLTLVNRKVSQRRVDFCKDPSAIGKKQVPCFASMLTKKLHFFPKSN
Compound,IC50 (Caspase-1) [µM],IC50 (Caspase-7) [µM],IC50 (Caspase-3) [µM],IC50 (Caspase-6) [µM]
COCCCC1CCCN1S(=O)(=O)c1ccc2c(c1)C(=O)C(=O)N2CCCCF (racemic),> 500,0.0337,0.184,> 500
CCCCN1C(=O)C(=O)c2cc(S(=O)(=O)N3CCC[C@H]3COCC(F)(F)F)ccc21,25.9,0.00747,0.0468,> 500
CCCCN1C(=O)C(=O)c2cc(S(=O)(=O)N3CCC[C@H]3CCOC)ccc21,15.5,0.0246,0.0943,> 500
CCCCN1C(=O)C(=O)c2cc(S(=O)(=O)N3CCC[C@H]3COCCF)ccc21,24.7,0.0396,0.00479,> 500
COCC[C@@H]1CCCN1S(=O)(=O)c1ccc2c(c1)C(=O)C(=O)N2CCCCF,7.34,0.0123,0.0923,1.03
CCOC[C@@H]1CCCN1S(=O)(=O)c1ccc2c(c1)C(=O)C(=O)N2CCCCF,> 500,0.218,0.365,> 500
CCCCN1C(=O)C(=O)c2cc(S(=O)(=O)N3CCC[C@H]3COCC)ccc21,18.4,0.0646,0.0256,2.61
O=C1C(=O)N(CCCCF)c2ccc(S(=O)(=O)N3CCC[C@H]3COCCF)cc21,45.8,0.00968,0.0743,> 500
O=C1C(=O)N(CCCCF)c2ccc(S(=O)(=O)N3CCC[C@H]3COCC(F)(F)F)cc21,30.7,0.265,0.149,> 500

# The next lines start with the values.
IC50 (Caspase-1) [µM],IC50 (Caspase-7) [µM],IC50 (Caspase-3) [µM],IC50 (Caspase-6) [µM],Compound
12.1,0.54,0.349,> 500,COCC[C@@H]1CCCN1S(=O)(=O)c1ccc2c(c1)C(=O)C(=O)N2
18.4,1.33,0.346,> 500,O=C1Nc2ccc(S(=O)(=O)N3CCC[C@H]3COCCF)cc2C1=O
> 500,0.515,0.17,> 500,CCCCN1C(=O)C(=O)c2cc(S(=O)(=O)N3CCCC3CCCOC)ccc21 (racemic)
11.6,0.125,1.58,> 500,COCCCC1CCCN1S(=O)(=O)c1ccc2c(c1)C(=O)C(=O)N2 (racemic)
> 500,0.0132,1.12,> 500,CCOC[C@@H]1CCCN1S(=O)(=O)c1ccc2c(c1)C(=O)C(=O)N2
14.7,1.42,1.06,> 500,O=C1Nc2ccc(S(=O)(=O)N3CCC[C@H]3COCC(F)(F)F)cc2C1=O
